HIV Env fusion: inhibitors of HIV-1 Env-driven cell-cell fusion, primary screen, HeLa-JRFL effector, CEM21 target cells, luciferase; inhibition, % at 12.3 µM; actives 1.1% (n = 360,000);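 active = mean replicate inhibition score of at least 50 and every replicate individually at or above 50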
PGC1a acetyl inh: inhibitors of PGC1a acetylation signal, primary screen, cell-based, U2OS, AlphaScreen, inhibitor mode; AlphaScreen anti-acetyl-lysine; with virally co-expressed GCN5 acetyltransferase; actives 0.17% (n = 350,000); inhibition, % at 15.6 µM;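 active = every replicate shows inhibition of at least 40%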
DENV2 CPE rescue: inhibitors of DENV2 cytopathic effect, primary screen, cell-based, plate reader, single concentration. DENV2-infected cells, cytopathic effect rescue. AID 651640, 2012. CPE inhibition, % at 9.99 µM. actives 1.7% (n = 350,000); in the data active = CPE inhibition above about 20%, passing the limit was not always enough; tested in BHK-21 cells
Ecoli rRNA inh: reduced GFP signal of wild-type E. coli, primary screen, bacterial rRNA inhibitor project, GFP/RFP fluorescence, OD600, single point | actives 1.6% (n = 350,000) | AID 720706, 2013 | GFP signal change (wild-type ribosome), % (test concentration not listed) | E. coli WT GFP vs humanized-ribosome RFP mutants, 24 h; hits give low values; DMSO median 0, no signal -100;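 active = significant combined selectivity score with lowered wild-type GFP, culture density cut under 30%, mutant RFP and density less affected; inactive = any of these conditions unmet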
FN deposition inh: inhibitors of fibronectin matrix deposition, primary screen, AH1F cells, Alexa488-fibronectin fluorescence, plate reader. AH1F fibroblasts, overnight. inhibition, % at 12.6 µM. actives 0.086% (n = 350,000). AID 743247, 2014;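 active = mean inhibition across replicates of 30% or more, regardless of how many single replicates reach that level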
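Material: AH1F fibroblast monolayer depositing Alexa488-labelled fibronectin into matrix | Input: 10000 AH1F cells/well | Medium: DMEM plus 2% serum, read in PBS | Reagent: Alexa488-fibronectin, 24 nM final in well | Compound dosing: One dose per compound, pinned | Schedule: 1 h adhesion, overnight exposure | Measured by: Fluorescence at 485 nm excitation, 525 nm emission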
PglD DTNB: C. jejuni PglD acetyltransferase inhibitors, primary screen, biochemical, DTNB colorimetric, single point | UDP-N-acetylbacillosamine N-acetyltransferase PglD (Campylobacter jejuni) | purified PglD enzyme, DTNB colorimetric CoA detection | inhibition, % at 12.5 µM | actives 0.098% (n = 360,000) | AID 602405, 2012; in the data active = inhibition above about 16%, passing the limit was not always enough
A number is an active result; ! = not active in a repeat; [ ] = another dose, or the depositor's remark. Hits are enriched below; roughly 3.5% of the tested compounds scored in any of these assays.

`O=C(Cc1ccccc1)N1CC(=O)N2[C@H](CO)[C@@H](c3ccc(-c4ccc(F)cc4)cc3)[C@H]2C1` gave PGC1a acetyl inh inactive, DENV2 CPE rescue inactive, Ecoli rRNA inh inactive and FN deposition inh inactive.
For COc1cc(CC(=O)Nc2ccccc2N2CCOCC2)cc(OC)c1OC the results were HIV Env fusion inactive, PGC1a acetyl inh inactive, DENV2 CPE rescue inactive and FN deposition inh inactive.
`COc1ccc(-c2cn(CC[C@@H]3CC[C@H](NC(=O)CCN4CCCCC4)[C@H](CO)O3)nn2)cc1` gave HIV Env fusion inactive, PGC1a acetyl inh inactive, DENV2 CPE rescue inactive, Ecoli rRNA inh inactive, FN deposition inh inactive and PglD DTNB inactive.
Screening O=C(Nc1nc2ccccc2[nH]1)c1ccccc1F returned HIV Env fusion 74.6, PGC1a acetyl inh inactive and PglD DTNB inactive.
`CCCCOc1ccccc1N` gave HIV Env fusion inactive and FN deposition inh inactive.
Screening CCOC(=O)N(C)[C@H]1C[C@H]2c3[nH]c4ccccc4c3CCN2C(=O)[C@H]1[C@H](C)O returned HIV Env fusion inactive, DENV2 CPE rescue inactive, Ecoli rRNA inh inactive and FN deposition inh inactive.
`C[C@@H]1CN([C@H](C)CO)C(=O)c2cc(NC(=O)C3CCCCC3)ccc2O[C@@H]1CN(C)Cc1ccc(Oc2ccccc2)cc1` gave HIV Env fusion inactive, PGC1a acetyl inh inactive and Ecoli rRNA inh inactive.
`CC(=O)Cn1ncc(N2CCCCC2)c(Cl)c1=O` gave HIV Env fusion inactive, DENV2 CPE rescue inactive and Ecoli rRNA inh inactive.
COc1ccc(CNC(=O)C[C@@H]2C[C@H]3c4cc(NS(C)(=O)=O)ccc4O[C@H]3[C@H](CO)O2)cc1 was read as PGC1a acetyl inh inactive, DENV2 CPE rescue inactive, Ecoli rRNA inh inactive, FN deposition inh inactive and PglD DTNB inactive.
CC[C@@]12C(=O)N(c3cccc(F)c3)C(=O)N1[C@H](c1ccc(Cl)cc1)[C@@H]1C(=O)N(C3CCCCC3)C(=O)[C@@H]12 was read as HIV Env fusion 95.2, DENV2 CPE rescue inactive, Ecoli rRNA inh inactive, FN deposition inh inactive and PglD DTNB inactive.
Screening CO[C@H]1CN(C)C(=O)c2cc(NS(C)(=O)=O)ccc2OC[C@H](C)N(C(=O)C2CCCC2)C[C@@H]1C returned DENV2 CPE rescue inactive, Ecoli rRNA inh inactive, FN deposition inh inactive and PglD DTNB inactive.
`COCC(=O)Nc1ccc2c(c1)C(=O)N(C)C[C@@H](OC)[C@@H](C)CN(C)[C@H](C)CO2` gave HIV Env fusion 60[16.7 µM], PGC1a acetyl inh inactive, DENV2 CPE rescue inactive, Ecoli rRNA inh inactive, FN deposition inh inactive and PglD DTNB inactive.
Cc1ccc(S(=O)(=O)Nc2ccc3c(c2)C(=O)N([C@@H](C)CO)C[C@@H](C)[C@@H](CN(C)S(=O)(=O)c2c(C)noc2C)OCCCC[C@@H](C)O3)cc1 was read as HIV Env fusion inactive, PGC1a acetyl inh inactive, DENV2 CPE rescue 28, Ecoli rRNA inh inactive, FN deposition inh inactive and PglD DTNB inactive.
Screening CCC(=O)Nc1ccc2c(c1)C(=O)N(C)[C@@H]1CC[C@H](CC(=O)N[C@@H](C)c3ccccc3)O[C@@H]1CO2 returned HIV Env fusion inactive, PGC1a acetyl inh inactive, DENV2 CPE rescue 139.3, Ecoli rRNA inh inactive, FN deposition inh inactive and PglD DTNB inactive.
Screening COc1ccc(NC(=O)Nc2ccc3c(c2)C(=O)N([C@H](C)CO)C[C@H](C)[C@@H](CN(C)C(=O)NC(C)C)OCCCC[C@@H](C)O3)cc1 returned HIV Env fusion inactive, PGC1a acetyl inh inactive, DENV2 CPE rescue inactive, Ecoli rRNA inh inactive, FN deposition inh inactive and PglD DTNB inactive.
`C[C@H](CO)N1C[C@H](C)[C@H](CN(C)C(=O)Nc2cccc(C(F)(F)F)c2)OCc2ccccc2-c2c(n(C)c3ccccc23)C1=O` gave PGC1a acetyl inh inactive, DENV2 CPE rescue 25.1, Ecoli rRNA inh inactive and FN deposition inh inactive.

From PubChem
